According to ChEMBL document CHEMBL1143772, “Samarium(II) promoted stereoselective synthesis of antiproliferative cis-beta-alkoxy-gamma-alkyl-gamma-lactones” (2007):

Experiments:
Type in all cases: functional
A2780 = assay: Antiproliferative activity against human A2780 cells after 48 hrs by SRB assay; conditions: A2780, 48 h; for CC50: read-out: LC50 (the source's name)
How it was run: (§1)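 NCI protocol, SRB read-out after 48 h continuous drug exposure; top test concentration 100 µM. A dose–response curve gives percentage growth (PG). GI50, TGI and LC50 are the concentrations at PG +50, 0 and −50. Values in µM, means of two to four experiments with standard deviation.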

SW1573 = assay: Antiproliferation activity against human SW1573 cells after 48 hrs by SRB assay; conditions: SW1573, 48 h; how it was run: as §1
WiDr = assay: Antiproliferation activity against human WiDr cells after 48 hrs by SRB assay; conditions: for CC50: read-out: LC50 (the source's name); how it was run: as §1

SMILES	GI50 (A2780) [µM]	GI50 (SW1573) [µM]	LC50 (concentration giving 50% net cell kill) (SW1573) [µM]	TGI (SW1573) [µM]	GI50 (WiDr) [µM]	TGI (A2780) [µM]	CC50 (A2780) [µM]	TGI (WiDr) [µM]	CC50 (WiDr) [µM]
CCCCCCC[C@H]1OC(=O)C[C@H]1OC1C=CCCC1 (some centres not stated)	84	23	95	49	–	–	–	–	–
CCCCCCC[C@H]1OC(=O)C[C@H]1OCc1ccccc1	63	52	–	–	44	–	–	–	–
CCCCCCC[C@H]1OC(=O)C[C@H]1OC1CCCCC1	16	18	71	36	16	31	61	33	71
C=CC(CCCCC)O[C@@H]1CC(=O)O[C@@H]1CCCCCCC (some centres not stated)	19	27	96	78	27	42	88	81	97
C#CC(CCCCCCC)O[C@@H]1CC(=O)O[C@@H]1CCCCCCC (some centres not stated)	22	32	97	83	32	51	80	86	–
C=CCC(C)O[C@@H]1CC(=O)O[C@@H]1CCCCCCC (some centres not stated)	48	33	–	83	39	–	–	–	–
